Results gathered from unrelated publications.
Lines come from different studies, so protocols differ.
Target: Mu-type opioid receptor (OPRM1, Homo sapiens, UniProt P35372)

SMILES	test	test system	conditions	quantity	result
COc1ccsc1CNCC[C@@]1(c2ccccn2)CCOC2(CCCC2)C1	β-arrestin recruitment, agonist	HEK-293T		Emax	< 5%
CCN(CC)CCCC[C@H](NC(=O)[C@H](CC(C)C)NC(=O)[C@H](C)NC(=O)[C@H](Cc1ccccc1)NC(=O)c1ccc(C(C)(C)C)cc1)C(=O)N[C@@H](CO)C(=O)OC	ligand displacement, radioligand		10 µM	remaining binding	48.6%
c1ccc(C(NCCNC(c2ccccc2)c2ccccc2)c2ccccc2)cc1	ligand displacement		10 µM	inhibition	21%
CC(C)N1CCC[C@H]1CNC(=O)c1cn(C2CCCC2)c(=O)c2c1c1ccccc1n2C	ligand displacement, radioligand		10 µM	inhibition	5%
COc1ccc2c(c1)O[C@H](c1ccc(OC)c(OC)c1)C[C@@H]2NC(=O)C1(c2ccc3c(c2)OC(F)(F)O3)CC1	cell-free assay		10 µM	inhibition	6.01%
COc1ccsc1CNCC[C@@]1(c2ccccn2)CCOC2(CCCC2)C1	β-arrestin recruitment, agonist			Emax	< 50%
CCCCC/C=C\C/C=C\C/C=C\C/C=C\CCCC(=O)O	ligand displacement, radioligand		10 µM, cell membranes	inhibition	80%
Clc1ccc2c(C3CCN(CCc4c[nH]c5ccccc45)CC3)c[nH]c2c1	ligand displacement, radioligand		10 µM	inhibition	93%
C[C@H](C(=O)N[C@H]1COc2ccccc2[C@@H]1S(C)(=O)=O)c1ccc(F)cc1	ligand displacement		10 µM	inhibition	-8%
COCc1c(-c2cc3cc(C)cc(OC)c3s2)c2c(N)ncnn2c1CN1CCNC(=O)C1	ligand displacement, radioligand		10 µM	inhibition	31%
CC1=C(C#N)C(c2ccc3[nH]nc(C)c3c2)C(C#N)=C(C)N1	ligand displacement		10 µM	inhibition	2.64%
Nc1ncc(-c2nc(N3CCOCC3)nc(N3CCOCC3)n2)c(C(F)F)n1	cell-free assay, radioligand		10 µM	remaining signal	104%
CC[C@@H]1CN2CC[C@@]3(O)C(=Nc4cccc(OC)c43)[C@@H]2C[C@@H]1/C(=C\OC)C(=O)OC	β-arrestin recruitment, agonist			Emax	< 50%
CC1(C)SSC(C)(C)[C@@H](NC(=O)[C@@H](N)Cc2ccc(O)cc2)C(=O)NCC(=O)N[C@@H](Cc2ccccc2)C(=O)N2CCN(CC2)C(=O)[C@H](Cc2ccccc2)NC(=O)CNC(=O)[C@@H]1NC(=O)[C@@H](N)Cc1ccc(O)cc1	cAMP, agonist, luciferase	HEK293		Emax	86%
CN(C)C(=O)Cn1cc(-c2nc(C3(c4ccc(-c5cnc(N)nc5)cc4)CC3)no2)cn1	cell-free assay		10 µM	inhibition	12.6%
CN1CCN(c2cc(-c3ccncc3)c(-c3ccc4ccccc4c3)nn2)CC1	calcium signal, agonist	OPRM1	12.5 µM	activation	0.3%
